In ChEMBL document CHEMBL1139212, “Indole alkaloids from three species of the Ervatamia genus: E. officinalis, E. divaricata, and E. divaricata Gouyahua” (J Nat Prod, 2007):

Assays:
P388 = test: Cytotoxicity against murine P388 cells by MTT method; format: functional, cell-based; conditions: Mus musculus
Procedure, shortened: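 In vitro growth inhibition of P-388 murine leukemia cells, read by MTT reduction; pseudolaric acid B served as positive control.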

A549 = test: Cytotoxicity against human A549 cells by SRB method; format: functional, cell-based
Procedure, shortened: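 In vitro growth inhibition of A-549 human lung carcinoma cells, read by sulforhodamine B staining; pseudolaric acid B served as positive control.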

| Structure (SMILES) | IC50 (P388) | IC50 (A549) |
| --- | --- | --- |
| CC[C@H]1C[C@@H]2C[C@H]3c4[nH]c5cc([C@@H]6C[C@H]7C(C(=O)OC)[C@@H](Cc8c6[nH]c6ccccc86)N(C)C[C@H]7CC)c(OC)cc5c4CCN(C2)[C@@H]13 (stereo partly specified) | 840 nM | 1100 nM |
| C/C=C1/CN(C)[C@@H]2Cc3c([nH]c4ccccc34)[C@H](c3cc4[nH]c5c(c4cc3OC)CCN3C[C@@H]4C[C@H](CC)[C@H]3[C@H]5C4)C[C@H]1C2C(=O)OC (stereo partly specified) | 110 nM | 520 nM |
| CC[C@H]1C[C@@H]2C[C@H]3c4[nH]c5cc([C@@H]6C[C@H]7C(C(=O)OC)[C@@H](Cc8c6[nH]c6ccccc86)N(C)C[C@H]7CC)ccc5c4CCN(C2)[C@@H]13 (stereo partly specified) | 430 nM | 260 nM |
| CC[C@@]12C=CCN3CC[C@]4(C(=C(C(=O)OC)C1)Nc1cc5c(cc14)[C@H]1[C@@H](O5)[C@H](O)[C@]4(CC)CC(C(=O)OC)=C5Nc6c(cc(O)c(OC)c6OC)[C@@]56CCN1[C@H]46)[C@H]32 [CONOPHYLLIDINE] | 25 nM | 44 nM |
| CC[C@H]1C[C@H]2CN3CCc4c([nH]c5cc([C@@H]6C[C@H]7C(C(=O)OC)[C@@H](Cc8c6[nH]c6ccccc86)N(C)C[C@H]7CC)c(OC)cc45)[C@](C(=O)OC)(C2)[C@H]13 (stereo partly specified) [ERVADIVARICATINE B] | 360 nM | 430 nM |
| COC(=O)C1=CC[C@@]23CC[C@@H]([C@@](C)(/C=C/C=C(\C)C(=O)O)OC2=O)[C@@]3(OC(C)=O)CC1 [PSEUDOLARIC ACID B] | 3700 nM |  |
